From PubChem BioAssay AID1242 (PCMD, 2008) come the findings set out here.

Among all 120,000 compounds or so, about 20 (0.02%) were called active.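 Rule for the calls: active = inhibition above 30.3% in the primary screen of four-compound pools, then above 30% when the compound was retested; inconclusive = passed the primary limit but could not be retested; inactive = the rest.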 Shown is part of a subset that was picked to be rich in actives.

A short description of this assay: Candida albicans biofilm persister killing – 4-compound mixtures, primary screen (AID 1242).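 Note: compounds exposed to preformed 24 h biofilms for 48 h; 0% = untreated biofilm control and 100% = clotrimazole plus chlorhexidine kill blank.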 Particulars: C. albicans biofilm persisters + clotrimazole, fluorescence viability, primary screen in compound mixtures, stronger effect = higher value. Put shortly: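 Probe or stimulus – Clotrimazole 50 µg/mL co-treatment · System – C. albicans biofilms · Schedule – 24 h biofilm formation, then 48 h compound exposure, 37 °C · Evaluation – percent inhibition of biofilm viability · Technique – 2-h Alamar Blue fluorescence, 535/590 nm excitation/emission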

[1] abbreviates: measured here: individual compound retest, at 61 µM.

On to `COc1ccccc1N1CCN(C(=O)CSc2ncnc3c2cnn3-c2ccc(C)c(C)c2)CC1`, for which the inhibition (at 7.6 µM unless noted) is 19.7% (inactive).

Regarding `CCOc1cc(C2C(C(=O)OC(C)C)=C(C)NC3=C2C(=O)CCC3)cc([N+](=O)[O-])c1O` (configuration not stated), for the setting “at 7.6 µM unless noted”, the inhibition was 16.6% (inactive). Take `COc1ccc(C)cc1NC(=O)NCc1ccccn1`: the inhibition (at 7.6 µM unless noted) was 16.2% (inactive). On the same count and under the same terms, under `CC(/C=C/c1ccco1)=N/NC(=O)C1COc2ccccc2O1` (configuration not stated) stands 16.1% (inactive). On to `COc1ccc(-n2c(C)nn(CC3CC3)c2=O)cc1`, for which the inhibition (at 7.6 µM unless noted) was -10.4% (inactive). Regarding `Cc1ccnc2nc(C(=O)OCC(=O)N(CC(C)C)CC(C)C)nn12`, the inhibition (at 7.6 µM unless noted) was 6.65% (inactive).

As for `CNC(=S)N1CCC(NC(=O)C(Cc2ccc(F)cc2)NC(C)=O)CC1` (configuration not stated), the inhibition (at 7.6 µM unless noted) is 5.74% (inactive). On to `COc1ccc(CC(=O)NCc2nnc(SCC(=O)Nc3nccs3)n2C)cc1`, for which, where the note is “at 7.6 µM unless noted”, the inhibition is 7.45% (inactive).

With `CCOC(=O)CN/C=C(\C#N)c1ccc(F)cc1`, the inhibition (at 7.6 µM unless noted) was 12.8% (inactive).

Consider `O=C(Nc1ccc(Cl)cc1)/C(=C1\CCCN1)[N+](=O)[O-]`, for which the inhibition (at 7.6 µM unless noted) is 18.1% (inactive). The same measure, in the same setting: under `O=C(CSc1nnc(SCc2ccc(F)cc2)s1)Nc1ccc(C(=O)O)cc1` stands 12.3% (inactive); under `COC(=O)c1nn(-c2cccc(Cl)c2)ccc1=O`, 12.6% (inactive); under `CCOC(=O)CCNC(=O)N1CCCC(C(=O)c2ccccc2SC)C1` (configuration not stated), 27% (inactive). As for `CN1C=CC=C/C1=C1\SC(=S)N(Cc2ccccc2)C1=O`, the inhibition (at 7.6 µM unless noted) was 20.5% (inactive). `COCCN1C2=C(COC(C)(C)C2)C(=S)NC1c1ccccc1` (configuration not stated): the inhibition (at 7.6 µM unless noted) was 14% (inactive). As to `CC(=O)NCC(=O)N1CCCC(C(=O)c2ccc3c4c(cccc24)CC3)C1` (configuration not stated), the inhibition (at 7.6 µM unless noted) is 0.67% (inactive).

On to `CC(=O)NC(NC(=S)Nc1c(C)n(C)n(-c2ccccc2)c1=O)C(Cl)(Cl)Cl` (configuration not stated), for which the inhibition (at 7.6 µM unless noted) is 12% (inactive). On to `COc1ccc(/C=C/CN2CCCC(C(=O)c3cc(F)ccc3F)C2)cc1` (configuration not stated), for which the inhibition (at 7.6 µM unless noted) was 8.39% (inactive). Still for that read-out and setting: under `C/C=N/N(c1ccccc1)c1ccccc1` stands 26.1% (inactive); under `O=C(Nc1ccccc1C(=O)O)c1cc(S(=O)(=O)N2CCCCC2)cs1`, -7.15% (inactive). Turning to `O=C(Nc1ccc(S(=O)(=O)Nc2nccs2)cc1)c1cc(=O)[nH]c2ccccc12`, the inhibition (at 7.6 µM unless noted) is 21.7% (inactive). On to `O=C(Cc1ccc(Cl)cc1)NCc1nc(-c2ccccc2)no1`, for which, for the setting “at 7.6 µM unless noted”, the inhibition is 11.6% (inactive). On to `COC(=O)C1=C(C(=O)OC)C(c2cc([N+](=O)[O-])ccc2O)c2sc(=O)[nH]c2S1` (configuration not stated), for which the inhibition (at 7.6 µM unless noted) is 12.9% (inactive). With `COc1ccc(C2CC(c3cccs3)=NN2C(=O)CSc2nnc(N)s2)cc1OC` (configuration not stated), where the note is “at 7.6 µM unless noted”, the inhibition is 2.04% (inactive). On the same count and under the same terms, under `Cc1ccc(Cl)cc1NC(=O)COC(=O)CC(C)(C)C` stands 18.1% (inactive); under `CC(C)(C)OC(=O)NCCCCCC(=O)N/N=C/c1coc2ccccc2c1=O`, 21.8% (inactive); under `CCC(C)(C)NC(=O)CN(Cc1cccs1)C(=O)CNS(=O)(=O)c1ccc(F)cc1`, 7.21% (inactive). Regarding `COc1cccc2c(N/N=C/c3ccco3)cc(C)nc12`, where the note is “at 7.6 µM unless noted”, the inhibition was 8.66% (inactive). Same read-out and setting: under `COc1cccc(C2Nc3cccc4cccc(c34)N2)c1` stands 25.2% (inactive); under `O=C(NC1CCCCC1)c1cc(C2CC2)on1`, 7.38% (inactive). Still for that read-out and setting: under `CCCCC(NC(=O)c1cccc(Br)c1)C(=O)O` (configuration not stated) stands 22.6% (inactive); under `CCOC(=O)c1cc(-c2ccc(F)cc2)n(CC(=O)NCc2ccccn2)c1C`, 14% (inactive). Regarding `CCN1/C(=C\c2ccc3ccccc3[n+]2CC)Sc2cc(C)ccc21`, the inhibition reads like this: (at 7.6 µM) 31.3% (active); under setting [1], 72.3%. With `CCC(=O)/C=C1\Sc2ccccc2N1CC`, where the note is “at 7.6 µM unless noted”, the inhibition is 17% (inactive). `CCN1/C(=C/c2ccc3ccc(C)cc3[n+]2CC)Sc2ccccc21`: the inhibition (at 7.6 µM unless noted) was 9.78% (inactive). The same measure, in the same setting: under `C#CCNc1ccc(C(=O)OCC)cc1` stands 15.4% (inactive); under `CC1CC(C)CN(CCC(=O)Nc2ccc3c(c2)CCC3)C1` (configuration not stated), 16.6% (inactive).

With `C=CCN1CC(C)/C(=N\O)CC1C` (configuration not stated), under “at 7.6 µM unless noted”, the inhibition was 26.7% (inactive). Same read-out and setting: under `O=C(NCCCN1CCOCC1)c1ccccc1NS(=O)(=O)c1ccc(Br)cc1` stands 20.1% (inactive). Same read-out and setting: under `CC(OC(=O)c1ccccc1OCc1ccc(Cl)cc1)C(N)=O` (configuration not stated) stands 9.56% (inactive); under `COc1ccc(NC(=O)CSc2nc(C)cs2)cc1`, -9.15% (inactive). In the case of `Cc1ccc2cc(/C=N/NC(=O)[C@@H]3CCCN3)c(Cl)nc2c1`, the inhibition by setting is: (at 7.6 µM) 36% (inactive); under setting [1], -44.1%. Turning to `COc1ccc(C(=O)N/N=C(\C)CC(=O)Nc2ccc(Cl)cn2)cc1`, the inhibition (at 7.6 µM unless noted) is 14.5% (inactive). The same measure, in the same setting: under `CC(C)Cc1nc(Cl)c(C#N)c2c1CCC2` stands 20.6% (inactive); under `Cc1nc(N)[nH]c(=O)c1Oc1cccc(C(F)(F)F)c1`, 25.2% (inactive). `CCn1ccnc1CN1CCCC(C(=O)c2ccc3c4c(cccc24)CC3)C1` (configuration not stated): the inhibition (at 7.6 µM unless noted) was 13.8% (inactive).

`CC(=O)Nc1ccc(S(=O)(=O)Nc2nccc(/C=C/c3ccccc3F)n2)cc1`: the inhibition (at 7.6 µM unless noted) was 25.1% (inactive).

Take `COc1ccc(CCNC(=O)C(=O)NCc2ccccc2C)cc1OC`: the inhibition (at 7.6 µM unless noted) was 25.3% (inactive). Consider `COCCNc1nc(-c2ccccc2)nc2c1oc1ccccc12`, for which, for the setting “at 7.6 µM unless noted”, the inhibition was 17.2% (inactive). As for `O=C(NCC1CCCO1)c1ccccc1-c1nc(-c2ccccc2Cl)no1` (configuration not stated), the inhibition (at 7.6 µM unless noted) is 16.1% (inactive). On the same count and under the same terms, under `Cc1cc(NC(=O)CSCc2ccccc2C)no1` stands 13.5% (inactive); under `O=C(NCCCN1CCOCC1)c1ccc([N+](=O)[O-])cc1[N+](=O)[O-]`, 15.2% (inactive). On the same count and under the same terms, under `O=C(NCCN1CCOCC1)Nc1cccc(Cl)c1` stands 20.6% (inactive); under `O=C(CCC(=O)N1CCCC1)Nc1ccc([N+](=O)[O-])cc1`, 11.9% (inactive); under `COc1ccc(Cn2c(O)c(/C=C3/C=CC=N3)c(=O)[nH]c2=O)cc1`, 11.9% (inactive).
